The values that follow come from ChEMBL document CHEMBL1134949, “New irreversible adenosine A(1) antagonists based on FSCPX” (Bioorg Med Chem Lett, 2002).

Where “and” joins values, the source holds several entries; their conditions need not be identical. Identical values can stand only once.

Test [1] can be described thus: Equilibrium dissociation constant for [3H]DPCPX binding to Adenosine A1 receptor from DDT1 MF2 cell membranes.
Test [2] is described as follows: Inhibitory concentration against [3H]DPCPX binding to Adenosine A1 receptor from DDT1 MF2 cells.
Test [3] deals with T1, Adenosine receptor A1 (Homo sapiens) (UniProt P30542).
T1 sequence (whole entry): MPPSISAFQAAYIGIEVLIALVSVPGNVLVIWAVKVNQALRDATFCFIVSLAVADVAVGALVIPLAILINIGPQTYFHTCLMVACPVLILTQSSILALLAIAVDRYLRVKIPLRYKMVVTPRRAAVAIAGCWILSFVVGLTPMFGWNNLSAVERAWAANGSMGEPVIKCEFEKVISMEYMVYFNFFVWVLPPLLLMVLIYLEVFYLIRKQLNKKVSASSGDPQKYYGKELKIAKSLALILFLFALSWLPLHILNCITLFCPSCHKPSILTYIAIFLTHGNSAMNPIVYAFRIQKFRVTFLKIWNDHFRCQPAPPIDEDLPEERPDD
Briefly: Percentage loss of [3H]-DPCPX binding to Adenosine A1 receptor in the presence of Xanthine derivative at 5 nM from DDT1 MF2 cells. Type of test: cell-based. A digest of the protocol: (§1)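 DDT1 MF-2 cells preincubated with or without antagonist (5 or 100 nM) for 30 min at 30 °C, then 10 cell wash cycles to remove unbound ligand. Membranes then prepared and assayed for [3H]DPCPX Bmax and KD. Receptor loss is the reduction in Bmax versus control. Mean ± SE, n = 3-6.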

Test [4] addresses T1, Adenosine receptor A1 (Homo sapiens). Briefly: Percentage loss of [3H]DPCPX binding to Adenosine A1 receptor in the presence of Xanthine derivative at 100 nM from DDT1 MF2 cells. Type of test: cell-based. A digest of the protocol: as §1

The Kd is a measure of binding affinity in units of concentration. A lower Kd goes with higher affinity. One may read the IC50 as the concentration at which inhibition is half-maximal. Read a high IC50 as lower potency. For the molecule `CCCn1c(=O)c2nc(C3CCCC3)[nH]c2n(CCCNC(=O)c2ccc(S(=O)(=O)F)cc2)c1=O`, the Kd in test [1] is 0.36 nM and 0.31 nM. Besides, the IC50 in test [2] was 21 nM.

Regarding `CCCn1c(=O)c2nc(C3CC4CCC3C4)[nH]c2n(CCCCC(=O)c2ccc(S(=O)(=O)F)cc2)c1=O` (stereo not drawn), the Loss was 50% in test [3] and 81% in test [4].

Take `CCCn1c(=O)c2nc(C3CCCC3)[nH]c2n(CCCCC(=O)c2ccc(S(=O)(=O)F)cc2)c1=O`: the Loss in test [3] is 51%; in test [4], 73%.

For `CCCn1c(=O)c2nc(C3CCCCC3)[nH]c2n(CCCCC(=O)c2ccc(S(=O)(=O)F)cc2)c1=O`, the Loss was found to be 56% in test [3] and 78% in test [4].
